According to ChEMBL document CHEMBL3526018, “Metabolites of PPI-2458, a selective, irreversible inhibitor of methionine aminopeptidase-2: structure determination and in vivo activity” (Drug Metab Dispos, 2013):
Calls of active or inactive are those of the source. No cut-off for these calls is given here.

Assays:
CYP3A4 (Homo sapiens) [1] = experiment: Ratio of Vmax to Km for human recombinant CYP3A4 assessed as ((3R,4S,5S,6R)-5-methoxy-4-((2R,3R)-2-methyl-3-(3-methylbut-2-en-1-yl)oxiran-2-yl)-1-oxaspiro[2.5]octan-6-yl ((R)-1-amino-3-hydroxy-3-methyl-1-oxobutan-2-yl)carbamate) formation; conditions: recombinant enzyme
CYP3A4 (Homo sapiens) [2] = experiment: Ratio of Vmax to Km for human recombinant CYP3A4 assessed as ((3R,4S,5S,6R)-4-((2R,3R)-3-(((R)-3,3-dimethyloxiran-2-yl)methyl)-2-methyloxiran-2-yl)-5-methoxy-1-oxaspiro[2.5]octan-6-yl ((R)-1-amino-3-methyl-1-oxobutan-2-yl)carbamate) formation; conditions: recombinant enzyme
Rattus norvegicus [3] = experiment: Inhibition of MetAP2 level in Sprague-Dawley rat liver assessed as free enzyme level at 0.3 mg/kg, po by ELISA; format: functional, organism-based; parameters: dose 0.3 mg/kg
Outline: (§1)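 Male Sprague-Dawley rats (200-225 g, n=3 per group) were dosed once IV at 0.3 mg/kg or PO at 0.3 or 3.0 mg/kg, in 11% HPCD in water. Blood, liver, lung, thymus and pooled non-mesenteric lymph nodes were taken at ~24 h and lysed or homogenized with NP-40. Free MetAP2 was measured by ELISA and expressed as % of vehicle.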

CYP3A5 (Homo sapiens) [4] = experiment: Activity of human recombinant CYP3A5 assessed as ((3R,4S,5S,6R)-4-((2R,3R)-3-((E)-4-hydroxy-3-methylbut-2-en-1-yl)-2-methyloxiran-2-yl)-5-methoxy-1-oxaspiro[2.5]octan-6-yl((R)-1-amino-3-methyl-1-oxobutan-2-yl)carbamate) formation; conditions: recombinant enzyme
Rattus norvegicus [5] = experiment: Inhibition of MetAP2 level in Sprague-Dawley rat thymus assessed as free enzyme level at 3 mg/kg, po by ELISA; format: functional, organism-based; parameters: dose 3 mg/kg
Outline: as §1

CYP3A5 (Homo sapiens) [6] = experiment: Activity of human recombinant CYP3A5 assessed as ((3R,4S,5S,6R)-4-((2R,3R)-3-((E)-4-hydroxy-3-methylbut-2-en-1-yl)-2-methyloxiran-2-yl)-5-methoxy-1-oxaspiro[2.5]octan-6-yl((R)-1-amino-3-methyl-1-oxobutan-2-yl)carbamate) formation per pmol of enzyme
Liver microsome [7] = experiment: Metabolic stability in human liver microsomes assessed as retention time of ((3R,4S,5S,6R)-4-((2R,3R)-3-(((R)-3,3-dimethyloxiran-2-yl)methyl)-2-methyloxiran-2-yl)-5-methoxy-1-oxaspiro[2.5]octan-6-yl ((R)-1-amino-3-methyl-1-oxobutan-2-yl)carbamate) at 5 mM by LC/MS analysis; format: ADME; conditions: 5000 µM
[8] = Tmax in non-Hodgkin lymphoma patient at 15 mg, po alternate days for 21 days; format: ADME, organism-based; conditions: human, in vivo
Outline: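 Non-Hodgkin lymphoma patients given oral capsules every other day for 21 days. Plasma sampled predose and at 15, 30 min and 1, 2, 3, 4, 6, 8, 24, 48 h after the first dose. Protein precipitated, extract reconstituted, parent and metabolites quantified by validated LC-MS/MS. CL/F and Vss/F derived from the administered dose.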

CYP3A5 (Homo sapiens) [9] = experiment: Activity of human recombinant CYP3A5 assessed as ((3R,4S,5S,6R)-4-((2R,3R)-3-(((R)-3,3-dimethyloxiran-2-yl)methyl)-2-methyloxiran-2-yl)-5-methoxy-1-oxaspiro[2.5]octan-6-yl ((R)-1-amino-3-methyl-1-oxobutan-2-yl)carbamate) formation per pmol of enzyme
Cytochrome P450 3A4 = Cytochrome P450 3A4 (Homo sapiens, UniProt P08684); experiment: Inhibition of CYP3A4 activity in human liver microsomes using midazolam as a substrate by LC/MS analysis; format: ADME
Cytochrome P450 3A4, sequence (P08684 whole entry): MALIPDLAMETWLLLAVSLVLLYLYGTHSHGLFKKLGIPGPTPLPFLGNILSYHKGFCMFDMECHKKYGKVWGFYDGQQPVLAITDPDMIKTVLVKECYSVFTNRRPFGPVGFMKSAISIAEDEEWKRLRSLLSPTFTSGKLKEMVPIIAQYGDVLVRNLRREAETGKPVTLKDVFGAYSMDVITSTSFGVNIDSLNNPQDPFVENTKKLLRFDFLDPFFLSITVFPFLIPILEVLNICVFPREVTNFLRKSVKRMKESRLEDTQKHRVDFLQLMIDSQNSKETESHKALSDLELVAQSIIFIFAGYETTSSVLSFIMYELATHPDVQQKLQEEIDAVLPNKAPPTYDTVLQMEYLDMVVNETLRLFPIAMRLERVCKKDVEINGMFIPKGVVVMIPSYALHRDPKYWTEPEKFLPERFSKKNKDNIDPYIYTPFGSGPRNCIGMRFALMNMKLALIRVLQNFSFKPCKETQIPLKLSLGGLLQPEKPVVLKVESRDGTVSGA

Rattus norvegicus [10] = experiment: Inhibition of MetAP2 level in Sprague-Dawley rat whole blood assessed as free enzyme level at 0.3 mg/kg, iv by ELISA; format: functional, organism-based; parameters: dose 0.3 mg/kg
Outline: as §1

[11] = target: Methionine aminopeptidase 2 (Homo sapiens) (UniProt P50579); experiment: Inhibition of human MetAP2 assessed as remaining enzyme activity after 1 hr
Methionine aminopeptidase 2 (Homo sapiens), sequence (P50579 2-478 limits assumed): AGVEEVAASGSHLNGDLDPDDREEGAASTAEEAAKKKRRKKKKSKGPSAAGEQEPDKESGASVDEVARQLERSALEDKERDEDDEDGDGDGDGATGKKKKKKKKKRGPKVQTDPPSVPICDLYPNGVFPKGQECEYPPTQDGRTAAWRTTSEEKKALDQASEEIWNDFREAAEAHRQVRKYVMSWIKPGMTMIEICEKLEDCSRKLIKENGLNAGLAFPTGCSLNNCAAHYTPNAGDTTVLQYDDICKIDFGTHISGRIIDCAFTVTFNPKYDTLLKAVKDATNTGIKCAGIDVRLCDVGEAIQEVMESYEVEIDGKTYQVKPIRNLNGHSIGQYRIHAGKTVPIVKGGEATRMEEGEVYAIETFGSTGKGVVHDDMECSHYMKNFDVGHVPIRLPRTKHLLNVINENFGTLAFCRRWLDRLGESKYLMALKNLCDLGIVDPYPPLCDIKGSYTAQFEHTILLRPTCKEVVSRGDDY
Outline: (§2)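 The hMetAP2 assay follows the fraction of active enzyme remaining during an 8 h incubation with inhibitor, relative to an enzyme-only control.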

Rattus norvegicus [12] = experiment: Inhibition of MetAP2 level in Sprague-Dawley rat whole blood assessed as free enzyme level at 0.3 mg/kg, po by ELISA; format: functional, organism-based; parameters: dose 0.3 mg/kg
Outline: as §1

Rattus norvegicus [13] = experiment: Inhibition of MetAP2 level in Sprague-Dawley rat whole blood assessed as free enzyme level at 3 mg/kg, po by ELISA; format: functional, organism-based; parameters: dose 3 mg/kg
Outline: as §1

Rattus norvegicus [14] = experiment: Inhibition of MetAP2 level in Sprague-Dawley rat thymus assessed as free enzyme level at 0.3 mg/kg, iv by ELISA; format: functional, organism-based; parameters: dose 0.3 mg/kg
Outline: as §1

Rattus norvegicus [15] = experiment: Inhibition of MetAP2 level in Sprague-Dawley rat lung assessed as free enzyme level at 0.3 mg/kg, po by ELISA; format: functional, organism-based; parameters: dose 0.3 mg/kg
Outline: as §1

[16] = target: Methionine aminopeptidase 2 (Homo sapiens) (UniProt P50579); experiment: Inhibition of human MetAP2 assessed as remaining enzyme activity after 8 hrs; parameters: concentration or dose not given beside the values
Outline: as §2

Rattus norvegicus [17] = experiment: Inhibition of MetAP2 level in Sprague-Dawley rat thymus assessed as free enzyme level at 0.3 mg/kg, po by ELISA; format: functional, organism-based; parameters: dose 0.3 mg/kg
Outline: as §1

Rattus norvegicus [18] = experiment: Inhibition of MetAP2 level in Sprague-Dawley rat lymph nodes assessed as free enzyme level at 0.3 mg/kg, iv by ELISA; format: functional, organism-based; parameters: dose 0.3 mg/kg
Outline: as §1

CYP3A4 (Homo sapiens) [19] = experiment: Ratio of Vmax to Km for human recombinant CYP3A4 assessed as ((3R,4S,5S,6R)-4-((2R,3R)-3-((E)-4-hydroxy-3-methylbut-2-en-1-yl)-2-methyloxiran-2-yl)-5-methoxy-1-oxaspiro[2.5]octan-6-yl((R)-1-amino-3-methyl-1-oxobutan-2-yl)carbamate) formation; conditions: recombinant enzyme
CYP3A4 (Homo sapiens) [20] = experiment: Ratio of Vmax to Km for human recombinant CYP3A4 assessed as ((3R,4S,5S,6R)-4-((2R,3R)-3-(((S)-3,3-dimethyloxiran-2-yl)methyl)-2-methyloxiran-2-yl)-5-methoxy-1-oxaspiro[2.5]octan-6-yl ((R)-1-amino-3-methyl-1-oxobutan-2-yl)carbamate) formation; conditions: recombinant enzyme
Liver microsome [21] = experiment: Metabolic stability in human liver microsomes assessed as retention time of ((3R,4S,5S,6R)-4-((2R,3R)-3-((E)-4-hydroxy-3-methylbut-2-en-1-yl)-2-methyloxiran-2-yl)-5-methoxy-1-oxaspiro[2.5]octan-6-yl((R)-1-amino-3-methyl-1-oxobutan-2-yl)carbamate) at 5 mM by LC/MS analysis; format: ADME; conditions: 5000 µM
Outline: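 Liver microsomes (pooled male/female) in 100 mM KPO4 pH 7.4 with PPI-2458 (5 mM stock), pre-incubated 5 min at 37°C, then 10 mM NADPH added; 20 min at 37°C with shaking. Time-zero and no-NADPH controls. Quenched with CH3CN; supernatant dried and redissolved in water. Analysed by LC-MS, ESI+ full scan 300–800 amu, C18 column, 10→50% B gradient.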

CO[C@@H]1[C@H](OC(=O)N[C@@H](C(N)=O)C(C)C)CC[C@]2(CO2)[C@H]1[C@@]1(C)O[C@@H]1CC=C(C)C [PPI-2458]
Vmax/Km (CYP3A4 (Homo sapiens) [1]): 0.019 µL/min | Vmax/Km (CYP3A4 (Homo sapiens) [2]): 0.16 µL/min | inhibition (Rattus norvegicus [3]): Active | Km (CYP3A5 (Homo sapiens) [4]): 26 µM | inhibition (Rattus norvegicus [5]): Active | Vmax (CYP3A5 (Homo sapiens) [6]): 0.8 pmol/min | Drug metabolism (Liver microsome [7]): metabolite_detected | Tmax [8]: 36 min | Vmax (CYP3A5 (Homo sapiens) [9]): 2.86 pmol/min | Ki (Cytochrome P450 3A4): 58 µM | inhibition (Rattus norvegicus [10]): Active | Activity [11]: 12% | inhibition (Rattus norvegicus [12]): Active | inhibition (Rattus norvegicus [13]): Active | inhibition (Rattus norvegicus [14]): Active | inhibition (Rattus norvegicus [15]): Active | Activity [16]: 2.8% | inhibition (Rattus norvegicus [17]): Active | inhibition (Rattus norvegicus [18]): Active | Vmax/Km (CYP3A4 (Homo sapiens) [19]): 0.09 µL/min | Vmax/Km (CYP3A4 (Homo sapiens) [20]): 0.19 µL/min | Drug metabolism (Liver microsome [21]): metabolite_detected
